Converted amounts (≈) assume the structure as drawn. The source made the active and inactive calls. The calls are words filed in the database; no cut-off is given here.
Legend:
Escherichia coli = test: Antibacterial activity against Escherichia coli ATCC 9637 up to 200 ug/ml after 2 days by twofold broth dilution method; assay type: functional, organism-based
How it was run: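 Twofold serial broth dilution run in NYG broth (0.8% nutrient broth, 0.5% yeast extract, 0.1% glucose). MIC is the lowest concentration fully inhibiting visible growth.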

Streptococcus mutans [1] = test: Antibacterial activity against Streptococcus mutans ATCC 25175 after 2 days by twofold broth dilution method; assay type: functional; conditions: ATCC 25175, 48 h
How it was run: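 Freeze-dried S. mutans grown stationary 2 days at 37 °C in 3.7% BHI broth, then used as inoculum. Compounds serially 2-fold diluted in DMF and added to BHI broth, with solubility limiting the top concentration. MIC is the lowest concentration giving complete inhibition of visible growth after 2 days at 37 °C. At least triplicate on separate occasions.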

Streptococcus mutans [2] = test: Antibacterial activity against Streptococcus mutans ATCC 25175 after 2 days by twofold broth dilution method in presence of anethole; assay type: functional; conditions: ATCC 25175, 48 h
Cutibacterium acnes = test: Antibacterial activity against Propionibacterium acnes ATCC 11827; assay type: functional

SMILES | Activity (Escherichia coli) | MIC (Streptococcus mutans [1]) [µg/mL] | MBC (Streptococcus mutans [1]) [µg/mL] | MBC (Streptococcus mutans [2]) [µg/mL] | MIC (Cutibacterium acnes) [µg/mL]
O=C(O)c1c(O)cccc1CC1CCCCCCC1 | inactive | 6.25 (≈ 23.8 µM) | – | – | –
CCCCCCCCCOC(=O)c1ccccc1O | inactive | – | – | – | –
C=CC/C=C\C/C=C\CCCCCCCc1cccc(O)c1C(=O)OC | inactive | – | – | – | –
O=C(O)c1c(O)cccc1CCc1cc(O)ccc1O | inactive | 200 (≈ 729 µM) | – | – | –
C/C=C/c1ccc(OC)cc1 | inactive | – | – | – | –
O=C(O)c1c(O)cccc1CCC1CCCCC1 | inactive | 3.13 (≈ 12.6 µM) | – | – | –
O=C(O)c1c(O)cccc1CCc1ccccc1 | inactive | 50 (≈ 206 µM) | – | – | –
O=C(O)c1c(O)cccc1CC1CCCCC1 | inactive | 25 (≈ 107 µM) | – | – | –
CCCCCC(CC)Cc1cccc(O)c1C(=O)O (stereo unspecified) | inactive | 3.13 (≈ 11.8 µM) | – | – | –
O=C(O)c1c(O)cccc1CCCCc1ccccc1 | inactive | 6.25 (≈ 23.1 µM) | – | – | –
O=C(O)c1c(O)cccc1CCc1ccc(O)cc1O | inactive | > 200 | – | – | –
O=C(O)c1c(O)cccc1CCc1ccc(O)c(O)c1 | inactive | 200 (≈ 729 µM) | – | – | –
CCCCCCOC(=O)c1ccccc1O | inactive | – | – | – | –
CCCCCC/C=C\CCCCCCCc1cccc(O)c1C(=O)O [GINGKOLIC ACID] | inactive | 6.25 (≈ 18 µM) | 6.25 (≈ 18 µM) | – | –
C=CC/C=C\C/C=C\CCCCCCCc1cccc(OC(C)=O)c1C(=O)O | inactive | – | – | – | –
CCCCC(C)Cc1cccc(O)c1C(=O)O (stereo unspecified) | inactive | 12.5 (≈ 52.9 µM) | – | – | –
O=C(O)c1c(O)cccc1CC1CCCCCCCCCCC1 | inactive | 1.56 (≈ 4.9 µM) | – | – | –
O=C(O)c1c(O)cccc1CCc1ccc(O)cc1 | inactive | 100 (≈ 387 µM) | – | – | –
O=C(O)c1c(O)cccc1CC1CCCC1 | inactive | 25 (≈ 113 µM) | – | – | –
O=C(O)c1c(O)cccc1CCc1cc(O)c(O)cc1O | inactive | 200 (≈ 689 µM) | – | – | –
C=CC/C=C\C/C=C\CCCCCCCc1cccc(O)c1C(=O)O [ANACARDIC ACID] | inactive | 1.56 (≈ 4.56 µM) | 6.25 (≈ 18.2 µM) | 0.78 | –
CCCCCCCCCCCCCCCc1cccc(O)c1C(=O)O [ANACARDIC ACID] | inactive | > 800 | – | – | 0.78 (≈ 2.24 µM)
CCCCCCCCCCCCc1cccc(O)c1C(=O)O | inactive | 1.56 (≈ 5.09 µM) | 6.25 (≈ 20.4 µM) | – | –
CC(C)CCCC(C)CCCc1cccc(O)c1C(=O)O (stereo unspecified) | inactive | 0.78 (≈ 2.67 µM) | – | – | –
CCC/C=C\C/C=C\CCCCCCCc1cccc(O)c1C(=O)O | inactive | 3.13 (≈ 9.09 µM) | 3.13 (≈ 9.09 µM) | – | –

Source: ChEMBL document CHEMBL1141664, “Design and evaluation of anacardic acid derivatives as anticavity agents” (2008)
